The source made the active and inactive calls.
Experiments:
[1] = system: Receptor-type tyrosine-protein kinase FLT3 (Homo sapiens), P36888 [N841I]; assay: Binding affinity to human partial length FLT3 N841I mutant (V592 to Y969 residues) expressed in bacterial expression system assessed as remaining unbound target protein level at 1000 nM by Kinomescan method relative to control
Outline: (§1)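 KINOMEscan competition-binding profiling across the panel of 468 kinases and mutants, with inhibitor tested at 1 μM. Binding is expressed as percent of control, with DMSO as the reference control.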

[2] = target: Serine/threonine-protein kinase ULK1 (Homo sapiens) (UniProt O75385); assay: Binding affinity to wild-type human partial length ULK1 (M1 to T309 residues) expressed in mammalian expression system assessed as remaining unbound target protein level at 1000 nM by Kinomescan method relative to control
[3] = system: Proto-oncogene tyrosine-protein kinase receptor Ret (Homo sapiens), P07949 [V804M]; assay: Binding affinity to human partial length RET V804M mutant (E713 to D1014 residues) expressed in bacterial expression system assessed as remaining unbound target protein level at 1000 nM by Kinomescan method relative to control; outline: as §1
[4] = target: Glycogen synthase kinase-3 alpha (Homo sapiens) (UniProt P49840); assay: Binding affinity to wild-type human full length GSK3A (M1 to S483 residues) expressed in bacterial expression system assessed as remaining unbound target protein level at 1000 nM by Kinomescan method relative to control
Outline: (§2)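 KINOMEscan competition binding profile across a panel of 468 kinases and mutants, with the inhibitor tested at a single concentration of 1 μM. Binding is reported as percent of control, meaning signal relative to a DMSO control.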

[5] = target: Calcium/calmodulin-dependent protein kinase type 1G (Homo sapiens) (UniProt Q96NX5); assay: Binding affinity to wild-type human partial length CAMK1G (M1 to A342 residues) expressed in bacterial expression system assessed as remaining unbound target protein level at 1000 nM by Kinomescan method relative to control; outline: as §2
[6] = target: Receptor-type tyrosine-protein kinase FLT3 (Homo sapiens) (UniProt P36888); assay: Binding affinity to wild-type human partial length autoinhibited FLT3 (H564 to Y969 residues) expressed in mammalian expression system assessed as remaining unbound target protein level at 1000 nM by Kinomescan method relative to control
[7] = target: Ankyrin repeat and protein kinase domain-containing protein 1 (Homo sapiens) (UniProt Q8NFD2); assay: Binding affinity to wild-type human partial length ANKK1 (M1 to A305 residues) expressed in mammalian expression system assessed as remaining unbound target protein level at 1000 nM by Kinomescan method relative to control
Outline: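 Profiled in a KINOMEscan binding panel with the inhibitor at a single concentration of 1 μM. Binding to each kinase was read out as percent of control, relative to a DMSO control. Strong binders were defined as those with a percent control value below 1.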

[8] = target: Serine/threonine-protein kinase PRP4 homolog (Homo sapiens) (UniProt Q13523); assay: Binding affinity to wild-type human partial length PRP4 (D657 to I1007 residues) expressed in bacterial expression system assessed as remaining unbound target protein level at 1000 nM by Kinomescan method relative to control
[9] = target: Casein kinase I isoform gamma-3 (Homo sapiens) (UniProt Q9Y6M4); assay: Binding affinity to wild-type human full length CSNK1G3 (M1 to K447 residues) expressed in bacterial expression system assessed as remaining unbound target protein level at 1000 nM by Kinomescan method relative to control
Outline: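 Single-point competition binding screen across a panel of 468 kinases and mutants, with the inhibitor at 1 μM. Binding is read out as percent of a DMSO control, and targets below 1 percent control were classed as strong binders.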

[10] = target: Ephrin type-A receptor 1 (Homo sapiens) (UniProt P21709); assay: Binding affinity to wild-type human partial length EPHA1 (V588 to I913 residues) expressed in bacterial expression system assessed as remaining unbound target protein level at 1000 nM by Kinomescan method relative to control
Outline: (§3)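 KINOMEscan binding panel of 468 kinases/mutants. Inhibitor was tested at a single concentration of 1 μM. Binding is reported as percent of control, defined relative to a DMSO control.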

[11] = Cmax in mouse at 10 mg/kg, po by LC-MS/MS analysis; assay type: ADME, organism-based; parameters: dose 10 mg/kg, route oral; settings: in vivo
[12] = target: AP2-associated protein kinase 1 (Homo sapiens) (UniProt Q2M2I8); assay: Binding affinity to human wild-type AAK1 (G25 to L333 residues) expressed in bacterial expression system assessed as remaining unbound target protein level at 1000 nM by Kinomescan method relative to control
Outline: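 KINOMEscan competitive binding profile at 1 μM inhibitor. Remaining target binding reported as percent of DMSO control.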

[13] = target: Cyclin-dependent kinase 7 (Homo sapiens) (UniProt P50613); assay: Inhibition of CDK7 in human MEC1 cells assessed as decrease in RNA polymerase 2 phosphorylation at Ser 5 residues up to 3 uM after 2 hrs by immunoblotting analysis; assay type: cell-based
[14] = target: Ephrin type-B receptor 2 (Homo sapiens) (UniProt P29323); assay: Binding affinity to wild-type human partial length EPHB2 (I597 to L902 residues) expressed in bacterial expression system assessed as remaining unbound target protein level at 1000 nM by Kinomescan method relative to control
[15] = target: Rhodopsin kinase GRK1 (Homo sapiens) (UniProt Q15835); assay: Binding affinity to wild-type human full length GRK1 (M1 to S563 residues) expressed in mammalian expression system assessed as remaining unbound target protein level at 1000 nM by Kinomescan method relative to control
Outline: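 KINOMEscan competition binding panel run at 1 μM inhibitor; binding reported as percent of DMSO control (remaining target bound versus vehicle).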

[16] = target: Serine/threonine-protein kinase 38 (Homo sapiens) (UniProt Q15208); assay: Binding affinity to wild-type human partial length NDR1 (N33 to E449 residues) expressed in mammalian expression system assessed as remaining unbound target protein level at 1000 nM by Kinomescan method relative to control
[17] = target: Ribosomal protein S6 kinase alpha-1 (Homo sapiens) (UniProt Q15418); assay: Binding affinity to wild-type human partial length N-terminal RSK1 Kinase domain 1 (M1 to E388 residues) expressed in bacterial expression system assessed as remaining unbound target protein level at 1000 nM by Kinomescan method relative to control
[18] = target: Fibroblast growth factor receptor 1 (Homo sapiens) (UniProt P11362); assay: Binding affinity to wild-type human partial length FGFR1 (P357 to V669 residues) expressed in bacterial expression system assessed as remaining unbound target protein level at 1000 nM by Kinomescan method relative to control; outline: as §3
[19] = target: Serine/threonine-protein kinase Nek1 (Homo sapiens) (UniProt Q96PY6); assay: Binding affinity to wild-type human partial length NEK1 (M1 to K278 residues) expressed in bacterial expression system assessed as remaining unbound target protein level at 1000 nM by Kinomescan method relative to control
[20] = target: Serine/threonine-protein kinase 32C (Homo sapiens) (UniProt Q86UX6); assay: Binding affinity to wild-type human partial length YANK3 (M68 to G486 residues) expressed in bacterial expression system assessed as remaining unbound target protein level at 1000 nM by Kinomescan method relative to control

Sequence of Serine/threonine-protein kinase ULK1 (Homo sapiens) (O75385 whole entry, the tested form may be a part): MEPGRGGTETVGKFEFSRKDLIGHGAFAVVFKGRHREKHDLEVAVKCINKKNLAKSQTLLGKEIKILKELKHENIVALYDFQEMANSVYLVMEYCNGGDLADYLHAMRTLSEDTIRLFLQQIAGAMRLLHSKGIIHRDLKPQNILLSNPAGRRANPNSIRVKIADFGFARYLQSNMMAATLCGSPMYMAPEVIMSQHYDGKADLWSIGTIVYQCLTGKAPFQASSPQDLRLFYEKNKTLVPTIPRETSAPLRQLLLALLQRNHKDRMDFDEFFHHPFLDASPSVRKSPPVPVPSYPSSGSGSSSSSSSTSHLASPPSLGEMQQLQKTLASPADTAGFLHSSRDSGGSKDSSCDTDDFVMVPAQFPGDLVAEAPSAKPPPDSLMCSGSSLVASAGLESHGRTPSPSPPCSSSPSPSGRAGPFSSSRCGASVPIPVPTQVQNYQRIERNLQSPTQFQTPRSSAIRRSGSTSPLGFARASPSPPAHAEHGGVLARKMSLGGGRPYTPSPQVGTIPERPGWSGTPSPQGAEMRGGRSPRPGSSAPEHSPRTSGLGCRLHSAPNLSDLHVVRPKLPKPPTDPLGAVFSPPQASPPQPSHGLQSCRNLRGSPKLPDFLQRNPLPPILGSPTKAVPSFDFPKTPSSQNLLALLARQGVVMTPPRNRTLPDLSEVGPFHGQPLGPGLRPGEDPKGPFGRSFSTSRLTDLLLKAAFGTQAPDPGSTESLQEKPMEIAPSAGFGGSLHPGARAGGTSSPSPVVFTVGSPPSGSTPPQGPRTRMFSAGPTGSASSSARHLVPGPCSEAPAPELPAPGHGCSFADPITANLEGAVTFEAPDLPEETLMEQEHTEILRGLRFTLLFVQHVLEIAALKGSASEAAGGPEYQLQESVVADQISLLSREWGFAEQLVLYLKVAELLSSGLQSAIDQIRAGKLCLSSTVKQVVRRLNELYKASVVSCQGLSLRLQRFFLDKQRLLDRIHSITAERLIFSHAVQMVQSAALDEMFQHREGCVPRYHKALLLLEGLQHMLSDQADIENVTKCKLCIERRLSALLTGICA
Sequence of Serine/threonine-protein kinase Nek1 (Homo sapiens) (Q96PY6 whole entry, the tested form may be a part): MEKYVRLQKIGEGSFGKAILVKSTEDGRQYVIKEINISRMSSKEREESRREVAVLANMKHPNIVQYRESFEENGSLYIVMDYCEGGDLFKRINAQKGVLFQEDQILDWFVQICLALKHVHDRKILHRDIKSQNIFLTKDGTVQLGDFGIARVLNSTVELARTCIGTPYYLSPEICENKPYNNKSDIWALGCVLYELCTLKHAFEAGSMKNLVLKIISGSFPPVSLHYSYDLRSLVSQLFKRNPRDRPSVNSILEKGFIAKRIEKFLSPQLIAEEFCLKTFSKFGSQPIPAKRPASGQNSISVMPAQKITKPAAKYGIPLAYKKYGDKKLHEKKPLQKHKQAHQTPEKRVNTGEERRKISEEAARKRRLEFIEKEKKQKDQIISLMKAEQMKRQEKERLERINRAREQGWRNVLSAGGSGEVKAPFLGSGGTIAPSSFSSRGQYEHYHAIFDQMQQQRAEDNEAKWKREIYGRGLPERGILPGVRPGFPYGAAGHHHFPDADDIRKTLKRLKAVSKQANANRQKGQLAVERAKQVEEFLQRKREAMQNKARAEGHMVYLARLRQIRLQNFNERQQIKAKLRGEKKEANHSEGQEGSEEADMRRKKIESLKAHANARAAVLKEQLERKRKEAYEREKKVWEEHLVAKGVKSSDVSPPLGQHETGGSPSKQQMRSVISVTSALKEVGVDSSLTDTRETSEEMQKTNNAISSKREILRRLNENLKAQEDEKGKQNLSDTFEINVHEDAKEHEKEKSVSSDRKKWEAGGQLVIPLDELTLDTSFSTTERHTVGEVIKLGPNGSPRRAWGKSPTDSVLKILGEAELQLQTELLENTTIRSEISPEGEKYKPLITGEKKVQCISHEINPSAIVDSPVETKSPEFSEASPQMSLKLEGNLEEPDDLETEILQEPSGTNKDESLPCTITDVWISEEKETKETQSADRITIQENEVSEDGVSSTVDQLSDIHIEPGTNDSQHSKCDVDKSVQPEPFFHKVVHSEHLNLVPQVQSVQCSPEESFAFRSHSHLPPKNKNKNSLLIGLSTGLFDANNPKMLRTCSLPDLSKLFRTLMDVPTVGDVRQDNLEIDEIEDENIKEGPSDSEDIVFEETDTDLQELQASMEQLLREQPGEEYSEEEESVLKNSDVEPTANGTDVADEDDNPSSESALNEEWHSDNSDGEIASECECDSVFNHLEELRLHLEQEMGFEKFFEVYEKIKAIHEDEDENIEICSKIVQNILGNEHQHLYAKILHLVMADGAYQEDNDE
Sequence of Ephrin type-A receptor 1 (Homo sapiens) (P21709 whole entry, the tested form may be a part): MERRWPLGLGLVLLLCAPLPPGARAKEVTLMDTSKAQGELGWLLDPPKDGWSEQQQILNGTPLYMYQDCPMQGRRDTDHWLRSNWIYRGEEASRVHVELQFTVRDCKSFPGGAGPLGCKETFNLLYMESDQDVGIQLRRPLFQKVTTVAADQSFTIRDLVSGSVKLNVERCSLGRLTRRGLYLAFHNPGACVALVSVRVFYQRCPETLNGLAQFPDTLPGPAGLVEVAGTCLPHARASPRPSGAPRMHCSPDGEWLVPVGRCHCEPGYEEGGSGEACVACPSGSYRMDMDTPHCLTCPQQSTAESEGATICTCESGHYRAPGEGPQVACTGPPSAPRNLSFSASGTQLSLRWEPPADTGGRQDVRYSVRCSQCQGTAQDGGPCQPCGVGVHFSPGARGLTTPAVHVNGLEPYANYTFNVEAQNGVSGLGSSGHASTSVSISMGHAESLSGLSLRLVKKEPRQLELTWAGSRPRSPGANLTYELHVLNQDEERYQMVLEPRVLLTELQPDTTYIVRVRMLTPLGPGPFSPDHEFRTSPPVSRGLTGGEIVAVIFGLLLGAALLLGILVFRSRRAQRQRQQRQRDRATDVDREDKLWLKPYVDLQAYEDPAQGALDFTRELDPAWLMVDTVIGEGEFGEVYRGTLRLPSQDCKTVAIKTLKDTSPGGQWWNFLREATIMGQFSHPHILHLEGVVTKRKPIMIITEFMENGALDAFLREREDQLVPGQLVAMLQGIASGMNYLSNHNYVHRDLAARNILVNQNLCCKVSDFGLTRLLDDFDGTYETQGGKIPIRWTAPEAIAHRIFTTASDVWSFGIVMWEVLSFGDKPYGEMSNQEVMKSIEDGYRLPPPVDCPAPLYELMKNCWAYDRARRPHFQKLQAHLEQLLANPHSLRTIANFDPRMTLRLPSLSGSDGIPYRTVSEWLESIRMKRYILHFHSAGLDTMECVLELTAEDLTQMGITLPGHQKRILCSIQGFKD
Sequence of Fibroblast growth factor receptor 1 (Homo sapiens) (P11362 22-822 limits assumed): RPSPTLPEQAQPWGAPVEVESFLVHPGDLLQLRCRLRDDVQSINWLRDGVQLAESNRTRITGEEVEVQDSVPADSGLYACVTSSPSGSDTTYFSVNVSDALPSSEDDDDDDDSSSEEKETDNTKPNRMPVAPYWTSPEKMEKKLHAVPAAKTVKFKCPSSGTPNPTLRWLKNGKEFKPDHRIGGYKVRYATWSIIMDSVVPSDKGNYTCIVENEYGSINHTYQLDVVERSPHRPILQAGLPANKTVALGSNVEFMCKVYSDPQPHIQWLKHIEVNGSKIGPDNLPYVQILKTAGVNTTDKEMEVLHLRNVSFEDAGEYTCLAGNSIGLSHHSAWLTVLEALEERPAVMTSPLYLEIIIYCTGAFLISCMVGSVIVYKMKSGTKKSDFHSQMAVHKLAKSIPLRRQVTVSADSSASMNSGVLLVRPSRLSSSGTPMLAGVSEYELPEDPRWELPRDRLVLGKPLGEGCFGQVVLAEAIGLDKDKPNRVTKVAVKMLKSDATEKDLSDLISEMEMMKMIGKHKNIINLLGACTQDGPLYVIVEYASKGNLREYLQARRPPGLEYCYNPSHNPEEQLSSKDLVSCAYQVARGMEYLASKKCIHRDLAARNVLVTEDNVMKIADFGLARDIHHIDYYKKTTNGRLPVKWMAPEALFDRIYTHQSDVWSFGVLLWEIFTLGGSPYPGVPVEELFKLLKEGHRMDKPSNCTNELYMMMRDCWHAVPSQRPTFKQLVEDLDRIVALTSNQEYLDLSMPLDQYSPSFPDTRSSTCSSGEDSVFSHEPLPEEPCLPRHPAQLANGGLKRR
Sequence of Rhodopsin kinase GRK1 (Homo sapiens) (Q15835 whole entry, the tested form may be a part): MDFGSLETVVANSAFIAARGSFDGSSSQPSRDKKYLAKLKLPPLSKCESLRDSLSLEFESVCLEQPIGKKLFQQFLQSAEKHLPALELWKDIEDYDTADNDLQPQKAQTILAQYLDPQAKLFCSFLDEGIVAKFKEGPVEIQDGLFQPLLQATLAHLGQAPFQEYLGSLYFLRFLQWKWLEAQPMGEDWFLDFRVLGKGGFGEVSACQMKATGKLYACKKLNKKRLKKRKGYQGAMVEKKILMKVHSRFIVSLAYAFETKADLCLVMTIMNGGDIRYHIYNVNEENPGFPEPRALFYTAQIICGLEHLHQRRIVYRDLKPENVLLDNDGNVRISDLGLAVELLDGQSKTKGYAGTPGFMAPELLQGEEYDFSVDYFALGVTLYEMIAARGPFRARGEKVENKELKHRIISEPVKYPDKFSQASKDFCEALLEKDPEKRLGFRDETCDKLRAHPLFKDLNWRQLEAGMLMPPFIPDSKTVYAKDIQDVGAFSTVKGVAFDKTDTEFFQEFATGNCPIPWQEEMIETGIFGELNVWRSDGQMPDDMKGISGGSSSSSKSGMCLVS
Sequence of Casein kinase I isoform gamma-3 (Homo sapiens) (Q9Y6M4 whole entry, looked up, the tested form may be a part, canonical isoform): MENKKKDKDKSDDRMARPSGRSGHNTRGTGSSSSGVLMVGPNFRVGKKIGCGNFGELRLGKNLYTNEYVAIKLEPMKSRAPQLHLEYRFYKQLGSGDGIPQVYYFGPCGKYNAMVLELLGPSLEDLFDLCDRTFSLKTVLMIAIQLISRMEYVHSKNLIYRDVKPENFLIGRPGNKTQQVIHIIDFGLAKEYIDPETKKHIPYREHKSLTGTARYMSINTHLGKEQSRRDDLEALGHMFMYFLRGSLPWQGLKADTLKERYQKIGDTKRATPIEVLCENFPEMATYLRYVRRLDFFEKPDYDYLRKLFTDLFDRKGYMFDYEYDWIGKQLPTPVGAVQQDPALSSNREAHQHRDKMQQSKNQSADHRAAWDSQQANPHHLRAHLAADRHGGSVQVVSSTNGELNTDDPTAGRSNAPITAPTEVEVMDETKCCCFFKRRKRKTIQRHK

In the case of COCCN[C@H]1CC[C@H](Nc2cc(-c3csc(NCC4(C#N)CCOCC4)n3)c(Cl)cn2)CC1, the Activity [1] is reported as 83%, the Activity [2] is reported as 100% and the Activity [3] is reported as 98%. The Activity [4] was 68%, the Activity [5] was 94% and the Activity [6] was 100%. For the same compound, the Activity [7] was 100%, the Activity [8] was 100% and the Activity [9] was 90%. It also gave an Activity [10] of 39%, a Cmax [11] of 116 ng/mL and an Activity [12] of 99%. The inhibition [13] was “inactive”, the Activity [14] was 82% and the Activity [15] was 84%. For the same compound, the Activity [16] was 78%, the Activity [17] was 94% and the Activity [18] was 95%. The Activity [19] was 85% and the Activity [20] was 90%.
